# Active and inactive are the calls of the source. No cut-off for these calls is given here.
# Key:
# [1] = system: RAW264.7; experiment: Inhibition of IFN-gamma/LPS-induced PGE2 production in mouse RAW264.7 cells at 50 uM after 17 to 20 hrs by EIA method; format: functional
# Outline: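 In RAW 264.7 cells seeded at 4 × 10⁵/well and attached for 2 h at 37 °C, compound was added with LPS, using 0.1% final DMSO as vehicle. Incubation ran 17–20 h at 37 °C, 5% CO₂. Supernatant PGE₂ was quantified by EIA from a standard curve and expressed as percent inhibition at a single test concentration.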
# [2] = Cytotoxicity against mouse RAW264.7 cells assessed as cell viability by MTT assay; format: cell-based; set-up: concentration or dose not given beside the values; conditions: read-out: Activity
# Outline: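 After the 17–20 h LPS co-treatment of RAW 264.7 cells (0.1% DMSO vehicle), the supernatant was removed and MTT (0.05 mg/mL) was added. Cells were held at 37 °C for 4 h. Formazan was dissolved in 100% DMSO and absorbance was read at 570 nm. Results are given as % viability. Culture viability before use was >95% by trypan blue.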
# [3] = system: RAW264.7; experiment: Inhibition of IFN-gamma/LPS-induced nitric oxide production in mouse RAW264.7 cells by Griess assay; format: functional, cell-based
# [4] = system: RAW264.7; experiment: Inhibition of IFN-gamma/LPS-induced PGE2 production in mouse RAW264.7 cells after 17 to 20 hrs by EIA method; format: functional, cell-based
# Outline: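 RAW 264.7 cells (4 × 10⁵/well) attached for 2 h at 37 °C, 5% CO₂. They were then co-incubated with LPS and compound in DMSO (0.1% final) for 17–20 h. Supernatant PGE₂ was measured by EIA against a standard curve. Dose-response testing spanned 0.78 to 50; group differences were tested by one-way ANOVA with Dunnett's test.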
smiles,measurement,setting,value
COc1ccc2c(=O)c(O)c(-c3ccc(OC)c(OC)c3)oc2c1,inhibition at 50 µM,[1],80%
same,viability,[2],82%
COc1cc2c(cc1CC=C(C)C)C(=O)/C(=C/c1ccc(C)cc1)O2,inhibition,[1],inactive
same,viability,[2],> 100%
COc1ccc2c(=O)c(OCC=C(C)C)c(-c3ccc(OC)c(OC)c3)oc2c1,inhibition at 50 µM,[1],58%
same,viability,[2],> 100%
COc1ccc2c(=O)c(OCC=C(C)C)c(-c3ccc(C)cc3)oc2c1,inhibition at 50 µM,[1],41%
same,viability,[2],> 100%
COc1ccc2c(=O)c(O)c(-c3ccc(C)cc3)oc2c1,inhibition at 50 µM,[1],70%
same,viability,[2],78%
CC(C)=CCOc1ccc(/C=C2\Oc3ccccc3C2=O)cc1,inhibition at 50 µM,[1],77%
same,viability,[2],> 100%
COc1cc(O)c(C(=O)/C=C/c2ccc(OC)c(OC)c2)cc1CC=C(C)C,inhibition at 50 µM,[1],90%
same,viability,[2],> 100%
same,IC50,[3],13.8 µM
same,IC50,[4],2.1 µM
CS(=O)(=O)Nc1ccc([N+](=O)[O-])cc1OC1CCCCC1 [NS-398],inhibition at 50 µM,[1],97%
same,viability,[2],> 100%
same,IC50,[4],0.1 µM
COc1cc(O)c(C(=O)/C=C/c2ccc(C)cc2)cc1CC=C(C)C,inhibition at 50 µM,[1],64%
same,viability,[2],> 100%
COc1ccc(C(=O)/C=C/c2ccc(OC)c(OC)c2)c(O)c1,inhibition at 50 µM,[1],75%
same,viability,[2],> 100%
COc1cc2c(cc1CC=C(C)C)C(=O)/C(=C/c1ccc(OC)c(OC)c1)O2,inhibition at 50 µM,[1],83%
same,viability,[2],> 100%
COc1cc(O)c(C(=O)/C=C/c2ccc(-c3ccc(F)cc3)cc2)cc1CC=C(C)C,inhibition at 50 µM,[1],63%
same,viability,[2],> 100%
COc1cc(O)c(C(=O)/C=C/c2ccc(Br)cc2)cc1CC=C(C)C,inhibition at 50 µM,[1],70%
same,viability,[2],> 100%
COc1ccc(C(=O)/C=C/c2ccc(C)cc2)c(O)c1,inhibition,[1],inactive
same,viability,[2],97%
COc1cc(O)c(C(=O)/C=C/c2ccc(O)c(O)c2)cc1CC=C(C)C,inhibition at 50 µM,[1],61%
same,viability,[2],> 100%
CC(C)=CCOc1ccc2c(c1)O/C(=C\c1ccc(C)cc1)C2=O,inhibition at 50 µM,[1],43%
same,viability,[2],> 100%
COc1ccc2c(c1)O/C(=C\c1ccc(C)cc1)C2=O,inhibition at 50 µM,[1],78%
same,viability,[2],> 100%
COc1cc(O)c(C(=O)/C=C/c2cccc(-c3ccc(F)cc3)c2)cc1CC=C(C)C,inhibition,[1],inactive
same,viability,[2],> 100%
COc1ccc2c(c1)O/C(=C\c1ccc(OC)c(OC)c1)C2=O,inhibition at 50 µM,[1],76%
same,viability,[2],> 100%

# From ChEMBL document CHEMBL3352056, “Inhibition of prostaglandin E(2) production by synthetic minor prenylated chalcones and flavonoids: synthesis, biological activity, crystal structure, and in silico evaluation” (Bioorg Med Chem Lett, 2014)
